This passage reports IC50 results from ChEMBL document CHEMBL1250461, “Synthesis, binding and bioactivity of gamma-methylene gamma-lactam ecdysone receptor ligands: advantages of QSAR models for flexible receptors” (Bioorg Med Chem, 2010).

Each structure is given as a SMILES string.

In general, IC50 refers to the concentration that inhibits the measured activity by half.

The assay is described as follows: Binding affinity to Bovicola ovis recombinant ecdysone receptor ligand binding domain after 3 hrs by fluorescence polarization assay. The procedure, abridged:
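B. ovis EcR_DEF/USP_DEF LBD heterodimer, co-expressed from baculovirus and purified by IMAC (2.51 mg/mL final). Competes with 36 nM fluorescein–inokosterone A conjugate in 50 mM sodium phosphate, 100 mM NaCl, pH 7.4 with 0.5 mg/mL BSA and 3% v/v DMSO. Compound range 3 nM–3 mM final. Incubated overnight at 4 °C, then 3 h at room temperature before polarisation (mP) read. Triplicate; IC50 from mean.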
Turning to `C=C1C(CCCC)=C(C#N)C(=O)N1c1c(C)cc(Cl)cc1C(C)C`, the IC50 amounted to 17.5 µM.
As for `C=C1C(C)=C(C#N)C(=O)N1c1cccc(Oc2ccccc2)c1`, the half-maximal inhibitory concentration (IC50) came to 18 µM.
As for `C=C1C(C)=C(C#N)C(=O)N1c1c(C)cc(C)cc1C(F)(C(F)(F)F)C(F)(F)F`, the figure is 160 µM; as for `C=C1C(C)=C(C#N)C(=O)N1c1ccccc1Cl`, 55 µM.
`C=C1C(C)=C(C#N)C(=O)N1c1cc(Cl)ccc1OC(=O)CC`: the IC50 was 55 µM.
As for `C=C1C(C)=C(C(=O)c2ccccc2)C(=O)N1c1c(C)cccc1C(C)C`, the figure is 58 µM.
In the case of `C=C1C(C)=C(C(=O)C(C)C)C(=O)N1c1cc(Cl)c(Cl)cc1Cl`, the IC50 stood at 16 µM.
With `C=C1C(CC(C)C)=C(C#N)C(=O)N1c1c(Cl)c(Cl)cc(Cl)c1Cl` the figure was 45 µM; with `C=C1C(C)=C(C#N)C(=O)N1c1nccs1`, 90 µM.
On to `C=C1C(CCCC)=C(C#N)C(=O)N1c1cc(OC)c(OC)c(OC)c1`, for which the IC50 is 21 µM.
As for `C=C1C(C)=C(C#N)C(=O)N1c1c(C)cc(Cl)cc1C(C)C`, the concentration for half-maximal inhibition (IC50) amounted to 20 µM.
As for `C=C1C(C)=C(C#N)C(=O)N1c1c(C)cc(Cl)cc1C`, the IC50 was 48 µM.
As for `C=C1C(CCCC)=C(C#N)C(=O)N1c1c(C)cccc1C(C)C`, the figure is 20.3 µM; as for `C=C1C(C)=C(C#N)C(=O)N1c1cc(Cl)ccc1O`, 92.5 µM; as for `C=C1C(C)=C(C#N)C(=O)N1c1ncc(Cl)cc1Cl`, 45 µM.
As for `C=C1C(C)=C(C#N)C(=O)N1C1CC2CCC1C2` (centres undefined), the 50% inhibitory concentration (IC50) is 48 µM.
As for `C=C1C(C)=C(C#N)C(=O)N1c1ccc(NC(C)=O)cc1`, the figure is 575 µM; as for `C=C1C(c2ccccc2)=C(C#N)C(=O)N1c1cc(C)ccc1F`, 12.5 µM; as for `C=C1C(CCCC)=C(C#N)C(=O)N1c1c(C)cccc1[N+](=O)[O-]`, 71 µM.
In the case of `C=C1C(C)=C(C(=O)c2ccccc2)C(=O)N1c1c(C(C)C)cccc1C(C)C`, the IC50 was found to be 2250 µM.
For the compound `C=C1C(CCCC)=C(C#N)C(=O)N1c1ccccc1OC(F)(F)F`, the concentration for half-maximal inhibition (IC50) came out at 15 µM.
As for `C=C1C(C)=C(C#N)C(=O)N1c1ccc(N(C)C)cc1`, the IC50 is 150 µM.
As for `CCC/C=C1\C(C)=C(C#N)C(=O)N1c1c(C(C)(C)C)ccc(Cl)c1C`, the figure is 2300 µM; as for `C=C1C(CCC)=C(C#N)C(=O)N1c1c(C)cccc1C(C)C`, 10.5 µM.
As for `C=C1C(C)=C(C#N)C(=O)N1C1CCCC1`, the IC50 was 85 µM.
With `C=C1C(C)=C(C#N)C(=O)N1c1c(C)cccc1[N+](=O)[O-]` the figure was 160 µM.
Take `C=C1C(C)=C(C#N)C(=O)N1c1ccc2c(c1)OCO2`: the IC50 was 67.5 µM.
As for `C=C1C(CC)=C(C#N)C(=O)N1c1cccc(Cl)c1C`, the figure is 15 µM; as for `C=C1C(CC)=C(C#N)C(=O)N1c1ccccc1C(C)(C)C`, 40 µM; as for `C=C1C(C)=C(C#N)C(=O)N1c1cccc(Cl)c1`, 19 µM.
On to `C=C1C(C)=C(C#N)C(=O)N1c1cccc(C(F)(F)F)c1`, for which the IC50 was found to be 22 µM.
Take `C=C1C(C)=C(C(=O)OCC)C(=O)N1c1cc(Cl)c(Cl)cc1Cl`: the half-maximal inhibitory concentration (IC50) was 11 µM.
For the compound `C=C1C(C)=C(C#N)C(=O)N1c1cc(Cl)ccc1Cl`, the IC50 was 12.5 µM.
With `C=C1C(CC)=C(C#N)C(=O)N1c1c(C)cccc1C(C)C` the figure was 45 µM; with `C=C1C(CC(C)C)=C(C#N)C(=O)N1c1ccccc1C`, 11 µM.
Take `C=C1C(CCCC)=C(C#N)C(=O)N1c1c(C)cccc1C`: the IC50 is 35 µM.
As for `C=C1C(CC(C)C)=C(C#N)C(=O)N1c1cc(Cl)ccc1Cl`, the figure is 6.8 µM; as for `C=C1C(C)=C(C#N)C(=O)N1c1ccc(N(C)C(C)=O)cc1`, 400 µM.
As to `C=C1C(C)=C(C#N)C(=O)N1C1CCCC(C)C1C` (centres undefined), the IC50 is 250 µM.
As for `C=C1C(C)=C(C#N)C(=O)N1c1ccc(-c2ccccc2)cc1`, the figure is 35 µM; as for `C=C1C(C)=C(C(C)=O)C(=O)N1c1cc(Cl)c(Cl)cc1Cl`, 45 µM; as for `C=C1C(C)=C(C#N)C(=O)N1Cc1ccccc1Cl`, 37.5 µM.
As to `C=C1C(C)=C(C#N)C(=O)N1c1cc(Cl)c(Cl)cc1Cl`, the IC50 was found to be 7 µM.
Regarding `C=C1C(C)=C(C#N)C(=O)N1c1cc(Cl)ccc1OC`, the IC50 is 650 µM.
As for `C=C1C(C)=C(C#N)C(=O)N1c1cnc2ccccc2c1`, the figure is 26 µM; as for `C=C1C(C)=C(C#N)C(=O)N1c1ccccc1OCC`, 350 µM; as for `C=C1C(C)=C(C#N)C(=O)N1c1c(C)cc(Cl)cc1Cl`, 55 µM.
As to `C=C1C(C)=C(C(=O)c2ccccc2)C(=O)N1c1cc(Cl)c(Cl)cc1Cl`, the IC50 was 9 µM.
With `C=C1C(CC)=C(C#N)C(=O)N1c1c(Cl)cc(Cl)cc1Cl` the figure was 160 µM; with `C=C1C(C(C)C)=C(C#N)C(=O)N1c1c(C)cc(C)cc1C`, 55 µM; with `C=C1C(CCCCCCCC)=C(C#N)C(=O)N1c1c(C)cc(C)cc1C`, 22 µM.
With `C=C1C(C)=C(C#N)C(=O)N1c1cccc(Cl)c1Cl`, the IC50 was found to be 22.5 µM.
As for `C=C1C(CC)=C(C#N)C(=O)N1c1c(C)cccc1CC`, the half-inhibitory concentration (IC50) came to 80 µM.
As for `C=C1C(CC)=C(C#N)C(=O)N1c1ccccc1OC(F)(F)F`, the IC50 came out at 26 µM.
As to `C=C1C(C)=C(C#N)C(=O)N1c1ccccc1OC`, the half-maximal inhibitory concentration (IC50) turned out to be 11 µM.
`C=C1C(C)=C(C#N)C(=O)N1c1ccc(F)c([N+](=O)[O-])c1`: the IC50 stood at 20 µM.
Turning to `CN(C(=O)C1CCCCC1)N1C(=O)C(C#N)=C2CCCC=C21`, the IC50 was 88 µM.
For the compound `C=C1C(C)=C(C(=O)c2ccccc2)C(=O)N1c1c(C)cc(C)cc1C`, the IC50 is 44 µM.
With `C=C1C(C)=C(C#N)C(=O)N1c1ccccc1Br` the figure was 37.5 µM; with `C=C1C(c2ccccc2)=C(C#N)C(=O)N1c1cc(Cl)ccc1Cl`, 8.5 µM; with `C=C1C(C)=C(C#N)C(=O)N1c1ccccc1C(C)C`, 22.5 µM.
With `C=C1C(C)=C(C#N)C(=O)N1c1ccc(Cl)cn1` the figure was 95 µM; with `C=C1C(C)=C(C#N)C(=O)N1c1c(C)cccc1C(C)(C)C`, 160 µM.
As for `C/C=C1\C(C)=C(C#N)C(=O)N1c1c(Cl)cc(Cl)cc1Cl` (mixture of isomers), the figure is 85 µM; as for `COc1cc(OC)cc(N2C(=O)C(C#N)=C(C)/C2=C/C(C)C)c1`, 65 µM; as for `C=C1C(C)=C(C#N)C(=O)N1c1ccc(F)cc1F`, 90 µM.
As for `C=C1C(C)=C(C(=O)c2ccccc2)C(=O)N1c1cc(C(F)(F)F)ccc1Cl`, the 50% inhibitory concentration (IC50) came to 18 µM.
As for `C=C1C(C(C)C)=C(C#N)C(=O)N1c1c(C)cc(Cl)cc1C`, the figure is 11 µM.
As for `C=C1C(C)=C(C#N)C(=O)N1C1CCCCC1`, the figure is 50 µM.
Consider `C=C1C(C)=C(C#N)C(=O)N1C1CCCc2ccccc21` (centres undefined), for which the 50% inhibitory concentration (IC50) turned out to be 26 µM.
As for `C=C1C(C)=C(C#N)C(=O)N1c1cccc(SC)c1`, the IC50 amounted to 25 µM.
With `C=C1C(CCC)=C(C#N)C(=O)N1C1CCCCC1` the figure was 27.5 µM.
With `C=C1C(C)=C(C#N)C(=O)N1c1ccccc1C(C)(C)C` the figure was 17.5 µM; with `C=C1C(CC)=C(C#N)C(=O)N1NC(=O)c1ccc(Cl)cc1`, 72.5 µM.
As for `C=C1C(C)=C(C#N)C(=O)N1c1ccccc1C`, the figure is 80 µM; as for `C=C1C(C)=C(C#N)C(=O)N1c1ccccc1Cc1ccccc1`, 22.5 µM; as for `C=C1C(CCCC)=C(C#N)C(=O)N1c1c(C)cc(C)cc1C`, 11 µM.
Turning to `C=C1C(C)=C(C#N)C(=O)N1c1ccc(Cl)c(Cl)c1Cl`, the IC50 is 15 µM.
As for `C=C1C(C)=C(C#N)C(=O)N1c1ccccc1OC(F)(F)F`, the figure is 45 µM; as for `C=C1C(C)=C(C#N)C(=O)N1c1ccc(OC)cc1OC`, 150 µM; as for `C=C1C(CCC)=C(C#N)C(=O)N1c1c(C)cccc1CC`, 48 µM.
With `C=C1C(C)=C(C#N)C(=O)N1c1cc([N+](=O)[O-])ccc1OC` the figure was 55 µM; with `C=C1C(CC)=C(C#N)C(=O)N1c1cccc(Cl)c1Cl`, 17.5 µM; with `C=C1C(C)=C(C#N)C(=O)N1c1ccccc1Oc1ccccc1`, 25 µM.
With `C=C1C(C)=C(C#N)C(=O)N1c1cc(C(F)(F)F)ccc1C(F)(F)F`, the IC50 worked out at 4.5 µM.
As for `C=C1C(C)=C(C#N)C(=O)N1c1c(CC)cccc1C(C)(C)C`, the figure is 150 µM.
As for `C=C1C(C)=C(C#N)C(=O)N1c1ccc(Cl)c2ccccc12`, the figure is 15 µM; as for `C=C1C(C)=C(C#N)C(=O)N1c1c(C)cc(C)cc1C`, 68 µM.
For `C=C1C(C)=C(C#N)C(=O)N1c1ccccc1-c1ccccc1`, the IC50 amounted to 25 µM.
